Measured values collected from several papers.
Protocols differ between the studies behind these lines.
Target: Calcium/calmodulin-dependent protein kinase type 1D (CAMK1D, Homo sapiens, UniProt Q8IU85)

SMILES	test	conditions	quantity	result
Cc1cc(NC(=O)c2cccc3cc(-c4cccc5[nH]nc(N)c45)ccc23)ccc1F	enzyme activity, inhibitor	0.1 µM	activity vs control	102%
O=C(NCc1ncc(C(F)(F)F)cc1Cl)c1ccc2c(c1)C1(CCS(=O)(=O)CC1)[C@@H](C1CC1)N2S(=O)(=O)c1ccc(F)cc1	cell-free assay, competition with immobilised ligand	1 µM	remaining binding	99%
CC/C(=N\NC(=O)NCc1cccc(O)c1)c1ccc(O)c(C)c1O	enzyme activity, inhibitor	0.1 µM	inhibition	-3.5%
C[C@H](c1ccnc(Nc2nc3ccc(-c4cc(N(C)C)ncn4)cc3[nH]2)c1)N1CCN(C(=O)CC(F)(F)F)CC1	cell-free assay, competition with immobilised ligand	0.1 µM	remaining binding	95%
COc1cccc2c(NCc3ccccc3)nc(-n3c(N)nc4ccccc43)nc12	target engagement in cells, inhibitor, chemoproteomics	20 mM	inhibition	0%
CC1(C)NC(=O)c2[nH]c3c(Cl)c(Cl)ccc3c2C1C#N (stereo not shown)	thermal stability, DSF	10 µM	ΔTm	-0.6 °C
Cc1ccc(Nc2nccc(N(C)c3ccc4c(C)n(C)nc4c3)n2)cc1S(N)(=O)=O	enzyme activity, inhibitor	0.3 µM	inhibition	18%
Cn1c2c(c3ccc(Cl)c(Cl)c31)C(C#N)C1(CCNCC1)NC2=O (racemic)	thermal stability, DSF	10 µM	ΔTm	1.2 °C
Cc1sc(C(=O)NC2COC2)cc1-n1cc(NC(=O)Nc2c(F)cccc2Cl)cn1	enzyme activity, inhibitor	10 µM	remaining activity	105%
COc1cc(-c2cn(C3CCc4ccccc4N(CC(F)(F)F)C3=O)nn2)ccc1-n1ccc(C)n1 (stereo not shown)	cell-free assay, competition with immobilised ligand	1 µM	remaining binding	100%
O=C1c2ccccc2-c2n[nH]c3cccc1c23	enzyme activity, inhibitor	0.5 µM	activity vs control	91.9%
Cc1ccc(C(=O)Nc2ccc(CN3CCN(C)CC3)c(C(F)(F)F)c2)cc1C#Cc1cnc2cccnn12	enzyme activity, inhibitor	23.5 nM	remaining activity	86%
CNC(=O)c1cc(Oc2ccc(NC(=O)Nc3ccc(Cl)c(C(F)(F)F)c3)cc2)ccn1	enzyme activity, inhibitor	10 µM	inhibition	22%
CC(C)(C)c1nc2c(s1)c1nc(N)ncc1c1ccc(NS(=O)(=O)c3c(F)cccc3F)c(F)c12	enzyme activity, inhibitor, radiometric	1 µM	remaining activity	97%
CC(C)(O)[C@H]1CC[C@H](Nc2ccc3ncc(-c4cccc(C(F)(F)F)c4)n3n2)CC1	enzyme activity, inhibitor	1 µM	remaining activity	83.7%
O=C1Nc2ccc(Cl)cc2C1=Cc1cc(Cl)c(O)c(Cl)c1	cell-free assay	0.5 µM	remaining signal	104%

SMILES	test	conditions	quantity	result
COc1cc2ncnc(Nc3ccc(Oc4ccccc4)cc3C)c2cc1OC	enzyme activity, inhibitor	1 µM	inhibition	1%
CCCOc1ccc(OC)c(F)c1C(=O)c1ccc(C(=O)N[C@@H]2CNC[C@H]2NC(=O)c2ccc3[nH]ncc3c2)cc1	enzyme activity, inhibitor	10 µM	remaining activity	63%
C[S+]([O-])c1ccc(-c2nc(-c3ccncc3)c(-c3ccc(F)cc3)[nH]2)cc1 (stereo not shown)	cell-free assay	0.5 µM	remaining signal	105%
Cn1c2c(c3ccc(Cl)c(Cl)c31)C(C#N)C(C)(C)NC2=O (stereo not shown)	thermal stability, DSF	10 µM	ΔTm	-0.6 °C
Cc1c(C(=O)O)cc(-c2ccc(C3CCNCC3)cc2)c2ccc(-c3ccc(C(F)(F)F)cc3)cc12	cell-free assay, competition with immobilised ligand	1 µM	remaining binding	100%
Cn1c2c(Cl)c(Cl)ccc2c2cn[nH]c(=O)c21	thermal stability, DSF	10 µM	ΔTm	-0.1 °C
CN1CC(Oc2cnc(C#N)cc2-c2ccn3nc(NC(=O)C4CC4)cc3c2)C1	enzyme activity, inhibitor	1 µM	inhibition	-2%
CS(=O)(=O)c1cc(C2(NC(=O)c3cncc4c3cnn4-c3ccc(F)cc3)CC2)ccn1	cell-free assay, competition with immobilised ligand	1 µM	remaining binding	90%
CCN1CCC2(CC1)NC(=O)c1c(c3ccc(Cl)c(Cl)c3n1C)C2C#N (racemic)	thermal stability, DSF	10 µM	ΔTm	-0.1 °C
Cc1c(NC(=O)c2cc(C(N)=O)nc3cc(F)ccc23)c(C(F)(F)F)nn1Cc1ccc(C(C)(C)C)cc1	cell-free assay, competition with immobilised ligand	1 µM	remaining binding	84%
Cn1c2c(Cl)c(Cl)ccc2c2cc[nH]c(=O)c21	thermal stability, DSF	10 µM	ΔTm	1 °C
CNCc1ccccc1-c1csc([C@@H](C)Nc2nc(C)nc3cc(OC)c(OC)cc23)c1	cell-free assay, competition with immobilised ligand	1 µM	remaining binding	100%
CN(CCCC(F)(F)F)c1nccc(-c2cnn3ncccc23)n1	binding	1 µM	remaining binding	86%
CN(C)C(=O)Cn1cc(-c2nc(C3(c4ccc(-c5cnc(N)nc5)cc4)CC3)no2)cn1	cell-free assay, competition with immobilised ligand	1 µM	remaining binding	100%
N#CCCc1ccc2c(c1)-c1[nH]c3ccc([N+](=O)[O-])cc3c1CC(=O)N2	cell-free assay	0.5 µM	remaining signal	91.8%
